Results pooled from the literature.
Lines come from different studies, so protocols differ. pIC50, pKd, pKi: −log10 of the molar value.
gag-pol protease: Gag-Pol polyprotein, protease (gag-pol, Human immunodeficiency virus type 1 group M subtype B, UniProt P04585)
KCNH2: Voltage-gated inwardly rectifying potassium channel KCNH2 (KCNH2, Homo sapiens, UniProt Q12809)
CES1: Liver carboxylesterase 1 (CES1, Homo sapiens, UniProt P23141)
F2: Prothrombin (F2, Homo sapiens, UniProt P00734)

Structure (SMILES) | target | assay | conditions | measurement | value
COc1ccc(S(=O)(=O)N(CC(C)C)C[C@@H](O)[C@H](Cc2ccccc2)NC(=O)O[C@@H]2CCC[C@@]23CCO[C@@H](c2cc(OC)cc(OC)c2)C3)cc1 | gag-pol protease | enzyme activity, inhibitor | – | pKi | 7.45
O=c1c2cc(Cl)c(CO)cc2[nH]c(=S)n1Cc1cccnc1 | KCNH2 | ion current, inhibitor, patch clamp | pH 7.4 | pIC50 | < 5.00
COc1ccc(S(=O)(=O)N(CC(C)C)C[C@@H](O)[C@H](Cc2ccccc2)NC(=O)O[C@H]2CCC[C@]23CCO[C@H](c2ccccc2OC)C3)cc1 | gag-pol protease | enzyme activity, inhibitor | – | pKi | 9.66
CC1=C(O)C(=O)C=C2C1=CC=C1[C@@]2(C)CC[C@@]2(C)[C@@H]3C[C@](C)(C(=O)O)CC[C@]3(C)CC[C@]12C | Aldo-keto reductase family 1 member B10 (AKR1B10, Homo sapiens, UniProt O60218) | binding, BLI | – | pKd | 5.62
COc1ccc(S(=O)(=O)N(CC(C)C)C[C@@H](O)[C@H](Cc2ccccc2)NC(=O)O[C@@H]2CCC[C@@]23CCO[C@@H](c2ccccc2)C3)cc1 | gag-pol protease | enzyme activity, inhibitor | – | pKi | 7.29
C=CCc1ccc(O)c(-c2cc(CC=C)ccc2O)c1 | CES1 | enzyme activity, inhibitor | – | pIC50 | 6.41
NCCCCNCCCN | tlpQ (Pseudomonas aeruginosa, UniProt Q9I0I4) | binding, ITC | – | pKd | 6.92
CC(=O)c1c(C)c2cnc(Nc3ccc(C4CCN(CCS(C)(=O)=O)CC4)cn3)nc2n(C2CCCC2)c1=O | KCNH2 | ion current, inhibitor | – | pIC50 | < 4.52
O=c1c2cc(Cl)ccc2[nH]c(=S)n1Cc1cccnc1 | KCNH2 | ion current, inhibitor, patch clamp | pH 7.4 | pIC50 | < 5.00
COc1c2c(cc3c1-c1c(cc4c(c1OC)OCO4)C[C@H](C)[C@H](C)C3)OCO2 | CES1 | enzyme activity, inhibitor | – | pIC50 | 5.85
CS(=O)(=O)N[C@@H](CCC(N)=O)C(=O)N[C@@H](Cc1ccccc1)C(=O)N[C@@H](CCCNC(=N)N)C(=O)c1nccs1 | F2 | cell-free assay | – | pKi | < 5.00
COc1ccc(S(=O)(=O)N(CC(C)C)C[C@@H](O)[C@H](Cc2ccccc2)NC(=O)O[C@H]2CCC[C@@]23CCO[C@@H](c2cccc(OC)c2)C3)cc1 | gag-pol protease | enzyme activity, inhibitor | – | pKi | 5.97
CCOC(=O)c1ccc(OC(=O)CCCCCN=C(N)N)cc1 | Kallikrein-14 (Homo sapiens, UniProt Q9P0G3) | enzyme activity, inhibitor | – | pIC50 | 6.19
N=C(N)NCCC[C@H](NC(=O)[C@H](Cc1ccccc1)NC(=O)[C@H](CCC(N)=O)NC(=O)OCc1ccccc1)C(=O)c1nccs1 | F2 | cell-free assay | – | pKi | 6.00
